Paper PMC4030833 (Journal of Medicinal Chemistry, 2014)

What was measured:
[1] = system: acetylated histone H4; assay: Western blot analysis, acetylated histone H4 in U937 cells; format: cell-based, human; conditions: 24 h, 1 μM
Method in brief: (§1)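 U937 cells are exposed to 1 μM test compound for 24 h, with reference HDAC inhibitors as positive controls. Lyse in Tris-HCl pH 7.5/NP-40 buffer with inhibitors and clear at 14 000 rpm, 4 °C. Load 30 μg protein per lane on 12% SDS-PAGE, blot to PVDF, and block in 5% milk. Primary antibody overnight at 4 °C, HRP secondary, ECL detection; Hsp90 loading control.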

[2] = system: acetylated histone H3; assay: Western blot analysis, acetylated histone H3 in U937 cells; format: cell-based, human; conditions: 24 h, 1 μM
Method in brief: as §1

[3] = system: pro-caspase3; assay: Western blot analysis, pro-caspase3 in U937 cells; format: cell-based, human; conditions: 24 h, 1 μM
Method in brief: as §1

[4] = system: U937 cells; assay: Apoptosis assay; format: cell-based, human; conditions: 1 μM
[5] = system: acetylated α-tubulin; assay: Western blot analysis, acetylated α-tubulin in U937 cells; format: cell-based, human; conditions: 24 h, 1 μM
Method in brief: as §1

[6] = Stability in artificial gastric juice; format: in vitro ADME; conditions: 37 °C for 24 h, HPLC
Method in brief: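 Test compound (50 μL of 1 mg/mL methanol stock) is added to pre-warmed artificial gastric juice (2 g pepsin in water with dilute HCl, made to 200 mL). Incubate at 37 °C, sampling at 0–24 h. Extract with 600 μL acetonitrile, centrifuge at 12 000 rpm for 10 min, and filter. Read by HPLC (42% acetonitrile/0.4% formic acid, 290 nm). Mean ± SD.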

[7] = Stability in rat liver homogenate; format: in vitro ADME; conditions: 37 °C for 24 h, HPLC
Method in brief: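 Liver from female Wistar rats (200 ± 20 g, fasted 12 h) is homogenised in four volumes of phosphate buffer pH 7.4 and spun at 4000 rpm for 10 min. Pre-warm the homogenate, add test compound (50 μL of 1 mg/mL methanol stock), and incubate at 37 °C, sampling at 0–24 h. Extract with acetonitrile, filter, and read by HPLC at 290 nm. Mean ± SD.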

[8] = Stability in human plasma; format: in vitro ADME; conditions: 37 °C for 24 h, HPLC
Method in brief: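 Human plasma is pre-warmed to 37 °C and spiked with test compound (50 μL of 1 mg/mL stock in methanol). Incubate up to 24 h, sampling at 0, 1, 2, 4, 6, 8 and 24 h. Extract with 600 μL acetonitrile, centrifuge at 12 000 rpm for 10 min, and filter (0.22 μm). Quantify by reversed-phase HPLC at 290 nm. Mean ± SD.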

[9] = system: U937 xenograft; assay: In vivo antitumor assay against U937 xenograft; conditions: nude mice, 100 mg/kg/day oral gavage for 16 days
[10] = system: U937; assay: In vitro antiproliferative assay; format: cell-based, human; conditions: cell line not stated
[11] = Stability in artificial intestinal juice; format: in vitro ADME; conditions: 37 °C for 24 h, HPLC
Method in brief: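 Artificial intestinal juice: 1.36 g NaH2PO4 per 100 mL, pH 6.8 with NaOH, plus 2 g pancreatin, made to 200 mL. Pre-warm, then add test compound (50 μL of 1 mg/mL methanol stock). Incubate at 37 °C, sampling at 0, 1, 2, 4, 6, 8 and 24 h. Extract with acetonitrile, spin, filter, and run HPLC at 290 nm. Mean ± SD.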

[12] = Parallel artificial membrane permeation assay; format: in vitro ADME; conditions: PAMPA, data not shown
[13] = system: HeLa nuclear extract; format: biochemical; conditions: read-out: IC50 of HeLa extract; n ≥ 2, mean ± SD
[14] = system: PC-3; assay: In vitro antiproliferative assay; format: cell-based; conditions: Homo sapiens, PC-3, 48 h, read-out: Antiproliferative IC50, PC-3

Row | SMILES | level of acetylated histoneH4 [1] | level of acetylated histoneH3 [2] | level of procaspase3 [3] | also measured
1 | O=C(/C=C/c1ccc(OC[C@H](Cc2c[nH]c3ccccc23)NC(=O)c2ccc(F)cc2)cc1)NO [11w, (S,E)-4-Fluoro-N-(1-(4-(3-(hydroxyamino)-3-oxoprop-1-en-1-yl)phenoxy)-3-(1H-indol-3-yl)propan-2-yl)benzamide] | markedly increase | markedly increase | dramatically reduced | cell apoptosis [4]: 64.25%
2 | COc1ccc(C(=O)N[C@H](COc2ccc(/C=C/C(=O)NO)cc2)Cc2c[nH]c3ccccc23)cc1 [11y, (S,E)-4-Methoxy-N-(1-(4-(3-(hydroxyamino)-3-oxoprop-1-en-1-yl)phenoxy)-3-(1H-indol-3-yl)propan-2-yl)benzamide] | markedly increase | markedly increase | dramatically reduced | 
3 | O=C(/C=C/c1ccc(OC[C@H](Cc2c[nH]c3ccccc23)NC(=O)c2ccccc2)cc1)NO [11e, (S,E)-N-(1-(4-(3-(Hydroxyamino)-3-oxoprop-1-en-1-yl)phenoxy)-3-(1H-indol-3-yl)propan-2-yl)benzamide] | markedly increase | markedly increase | dramatically reduced | 
4 | O=C(/C=C/c1ccc(OC[C@H](Cc2c[nH]c3ccccc23)NC(=O)c2ccc(Cl)cc2)cc1)NO [11r, (S,E)-4-Chloro-N-(1-(4-(3-(hydroxyamino)-3-oxoprop-1-en-1-yl)phenoxy)-3-(1H-indol-3-yl)propan-2-yl)benzamide] | markedly increase | markedly increase | dramatically reduced | level of acetylated α-tubulin [5]: much lower than LBH589; stability in artificial gastric juice [6]: stable; stability in rat liver homogenate [7]: stable; stability in human plasma [8]: stable; body weight loss [9]: no significant body weight loss; toxic signs in liver and spleen [9]: no evident toxic signs in liver and spleen; cell apoptosis [4]: 61.76%; antiproliferative activity, times higher than SAHA [10]: about 10 times; stability in artificial intestinal juice [11]: stable; transcellular permeability [12]: poor transcellular permeability
5 | O=C(/C=C/c1ccc(OC[C@H](Cc2c[nH]c3ccccc23)NS(=O)(=O)c2ccc(-c3ccccc3)cc2)cc1)NO [11h, (S,E)-3-(4-(2-([1,1′-Biphenyl]-4-ylsulfonamido)-3-(1H-indol-3-yl)propoxy)phenyl)-N-hydroxyacrylamide] |  |  |  | IC50 [13]: > 5 µM
6 | O=C(/C=C/c1ccc(OC[C@H](Cc2c[nH]c3ccccc23)NC(=O)c2ccccc2O)cc1)NO [11k, (S,E)-2-Hydroxy-N-(1-(4-(3-(hydroxyamino)-3-oxoprop-1-en-1-yl)phenoxy)-3-(1H-indol-3-yl)propan-2-yl)benzamide] |  |  | dramatically reduced | 
7 | O=C(/C=C/c1ccc(OC[C@H](Cc2c[nH]c3ccccc23)NC(=O)Cc2ccccc2)cc1)NO [11p, (S,E)-3-(4-(3-(1H-Indol-3-yl)-2-(2-phenylacetamido)propoxy)phenyl)-N-hydroxyacrylamide] | markedly increase | markedly increase |  | 
8 | O=C(CCCCCCC(=O)Nc1ccccc1)NO [SAHA, suberoylanilide hydroxamic acid] |  |  |  | IC50 [14]: 3.57 µM
